Screens from PubChem BioAssay.
PPC-1+TRAIL kill – compounds killing PPC-1 cancer cells with TRAIL present (potentiator screen, no TRAIL-free arm); PPC-1 cells + TRAIL, ATPLite viability luminescence; cell killing (% activity), % at 4 µM or 5 µM; actives 0.41% (n = 220,000);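 active = cell killing above 50% in the first pass at 4 µM, then a duplicate retest at 5 µM averaging 50% or more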
STAT3 act-1 – STAT3 signaling activation. activation (% of control), % at 5.6 µM. U3A cells, IL-6 STAT3-luciferase reporter, luminescence; 100% = signal with IL-6 EC80 alone. actives 0.91% (n = 190,000);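 active = activation above the screen-wide mean of compound activation plus 3 SD, cut at about 130% in these data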
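Assay system – human STAT1-deficient U3A cells with stable STAT3-luciferase reporter · Also added – IL-6 (33 ng/mL) · Schedule – compound 1 h, then IL-6 6 h at 37 °C · Technique – reporter luminescence signal · Evaluation – % activation versus median of IL-6-stimulated wells · Benchmarks – IL-6-only wells as 100% reference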
TRAIL sens C8 – caspase-8 TRAIL sensitization. NB7+C8 cells + TRAIL, ATPlite viability luminescence. inhibition (viability loss, TRAIL sensitization), % at 10 µM. actives 1% (n = 360,000). AID 624354;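 active = compounds causing at least 50% loss of cell viability in the single-dose screen, relative to plate controls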
STAT1 blocker – STAT1 signaling inhibition; NIH 3T3 STAT1-luciferase reporter, IFN-gamma, luminescence; inhibition, % at 5.5 µM; actives 0.35% (n = 200,000); AID 920;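 active = inhibition above a set limit, the mean inhibition across all tested compounds plus 3 SD, cut at about 34% in these data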
STAT3 inh – inhibitors of IL-6 induced STAT3 signaling. actives 0.89% (n = 190,000). U3A cells, IL-6 STAT3-luciferase reporter, luminescence; host cell line lacks STAT1. inhibition, % at 5.5 µM. AID 862;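 active = inhibition above the mean inhibition across all screened compounds plus 3 SD, cut at about 44% in these data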
STAT3 act-2 – STAT3 activation, confirmation assay; potentiation (% of control), % at 5.7 µM; AID 1267; actives 64% (n = 1,200); shares compounds with STAT3 act-1; U3A STAT3-luciferase reporter, IL-6 potentiation, luminescence; U3A cells lack STAT1; 100 means same as IL-6 alone;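 active = percent activation of the STAT3 luciferase reporter above a set limit taken from the earlier primary screen, cut at about 130% in these data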
NFkB act 2 – counter-screen for STAT3 activators: NF-kappaB activation; shares compounds with STAT3 act-1; human cells, NF-kappaB reporter activation; activation (% of control), % at 5.7 µM; actives 11% (n = 1,200); AID 1309; in the data active = activation above about 120%;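 note: reporter induced by TNF-alpha stimulation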
STAT1 act STAT3c – STAT1 activation in STAT3 activator counter-screen. NIH 3T3 STAT1-luciferase reporter, IFN-gamma, luminescence. AID 1318. activation (% of control), % at 5.7 µM. shares compounds with STAT3 act-1. actives 13% (n = 1,200);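 active = activation above the solvent-only control well mean plus 3 SD, set per screening run, cut at about 120% in these data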
Of the large screens only hits and unclear results are named; the others gave an inactive call (follow-up assays come after a bar, where shown). An excerpt weighted towards active compounds, which were near 1.8% of everything screened.

COc1cc(C)ccc1OCC(=O)OCC(=O)c1[nH]c(C)c(C(C)=O)c1C	none (no result: PPC-1+TRAIL kill, STAT3 act-1, STAT1 blocker, STAT3 inh)
COc1cc2c(cc1NC(=O)c1cccnc1)oc1ccccc12	none
O=C(NCc1ccncc1)C(=O)N/N=C/c1ccc(OCc2ccccc2)cc1	none
CCCc1nnc(NC(=O)C2CC(=O)N(C3CCCC3)C2)s1 (stereo not given)	none (no result: PPC-1+TRAIL kill, STAT3 act-1, STAT1 blocker, STAT3 inh)
O=C(Cn1c(C(F)(F)F)nc2ccccc21)OCC(=O)c1c[nH]c2ccccc12	STAT3 act-1 138 | STAT3 act-2 inactive | NFkB act 2 inactive | STAT1 act STAT3c inactive
COc1cc2c(cc1NC(=O)C(C)Sc1cccc[n+]1[O-])oc1ccccc12 (stereo not given)	STAT3 act-1 136.3 | STAT3 act-2 138.8 | NFkB act 2 inactive | STAT1 act STAT3c inactive
CC(=O)Nc1cccc(-c2ccnc3c2CC(C(=O)NCc2cccs2)O3)c1 (stereo not given)	none (no result: PPC-1+TRAIL kill, STAT3 act-1, STAT1 blocker, STAT3 inh)
CCOC(=O)C1=C(CSc2nc(-c3ccccc3)ccc2C#N)OC(N)=C(C#N)C1c1cccnc1 (stereo not given)	STAT3 act-1 136.5 | STAT3 act-2 inactive | NFkB act 2 inactive | STAT1 act STAT3c inactive
CCOC(=O)c1sc(NC(=O)CSc2nc3cccnc3n2C)nc1C	none (no result: PPC-1+TRAIL kill, STAT3 act-1, STAT1 blocker, STAT3 inh)
CCCCN(C)c1c(C)nc2ccc(C(=O)NCc3ccc4c(c3)OCO4)cn12	none (no result: PPC-1+TRAIL kill, STAT3 act-1, STAT1 blocker, STAT3 inh)
C[C@H]1COc2cc(N(C)CCO)ccc2S(=O)(=O)N1	none (no result: PPC-1+TRAIL kill, STAT3 act-1, STAT1 blocker, STAT3 inh)
COc1ccc(CNc2ccc3cn[nH]c3c2)c(OC)c1OC	STAT3 act-1 144 | STAT3 act-2 inactive | NFkB act 2 inactive | STAT1 act STAT3c inactive
Cc1c(C(=O)Nc2nc3ccccc3[nH]2)oc2c(Cl)cccc12	STAT3 act-1 143.4 | STAT3 act-2 177.8 | NFkB act 2 120.9 | STAT1 act STAT3c 122.1
CC(C)(C)OC(=O)N/N=C/c1c[nH]c2ccccc12	STAT3 act-1 139 | STAT3 act-2 inactive | NFkB act 2 inactive | STAT1 act STAT3c inactive
O=C1c2ccccc2C(=O)N1CC1c2ccccc2CCN1C(=O)C1CCCCC1 (stereo not given)	none
CCOC(=O)C1=C(CSc2nc(-c3ccccc3)ccc2C#N)OC(N)=C(C#N)C1c1ccccc1 (stereo not given)	none
O=C(c1ccccc1)N1CCCC(c2nc3c(nnn3Cc3ccccc3)c(=O)[nH]2)C1 (stereo not given)	STAT3 act-1 148 | STAT3 act-2 inactive | NFkB act 2 inactive | STAT1 act STAT3c inactive
CC(OC(=O)c1cc(=O)c2cc(Cl)ccc2o1)C(=O)N1CCCC1 (stereo not given)	none (no result: PPC-1+TRAIL kill, STAT3 act-1, STAT1 blocker, STAT3 inh)
CCN(CC)S(=O)(=O)c1cccc(-c2nnc(SCc3nc4ccccc4s3)o2)c1	STAT3 act-1 139.2 | STAT3 act-2 inactive | NFkB act 2 inactive | STAT1 act STAT3c inactive
CCOc1cc(CNc2ccc3cn[nH]c3c2)ccc1OC	STAT3 act-1 175 | STAT3 act-2 161 | NFkB act 2 inactive | STAT1 act STAT3c inactive
CC(=O)NCCC(=O)N1CCc2c([nH]c3ccccc23)C1c1cccc(C)c1 (stereo not given)	STAT3 act-1 147 | STAT3 act-2 144 | NFkB act 2 inactive | STAT1 act STAT3c inactive
CC(=O)Oc1ccc(C(=O)NCCc2ccccc2)cc1	none
CCn1c(C(=O)Nc2ccsc2C(=O)OC)cc2sc(Cl)cc21	STAT3 act-1 165 | STAT3 act-2 138 | NFkB act 2 inactive | STAT1 act STAT3c inactive
CC(=O)NCCC(=O)N1CCc2c([nH]c3ccccc23)C1c1cccc(Cl)c1 (stereo not given)	STAT3 act-1 150 | STAT3 act-2 143 | NFkB act 2 inactive | STAT1 act STAT3c inactive
O=C(Nc1ccccc1O)c1ccc(Cl)cc1	STAT3 act-1 152 | STAT3 act-2 141 | NFkB act 2 inactive | STAT1 act STAT3c inactive
Cc1ccc(-c2nc(-c3cccnc3)no2)cc1	none
Cc1nc(-c2cccc(NC(=O)c3ccc(Br)o3)c2)cs1	none (no result: PPC-1+TRAIL kill, STAT3 act-1, STAT1 blocker, STAT3 inh)
COC(=O)c1c(NC(=O)c2ccc(Br)s2)sc2c1CCC2	STAT3 act-1 137 | STAT3 act-2 inactive | NFkB act 2 inactive | STAT1 act STAT3c inactive
CCN(CC)C(=O)c1csc([C@@H]2O[C@H](CO)[C@H](O)[C@H](O)[C@H]2O)n1	none (no result: PPC-1+TRAIL kill, STAT3 act-1, STAT1 blocker, STAT3 inh)
Cc1ccc(N2CC(C(=O)Nc3nc4ccc(S(C)(=O)=O)cc4s3)CC2=O)cc1 (stereo not given)	none (no result: PPC-1+TRAIL kill, STAT3 act-1, STAT1 blocker, STAT3 inh)
COc1ccc(C(=O)Nc2ccc(OCC(F)(F)C(F)F)c(C(F)(F)F)c2)cc1OC	none
CSc1ncnc2c1ncn2CCCNCCc1ccccn1	none (no result: PPC-1+TRAIL kill, STAT3 act-1, STAT1 blocker, STAT3 inh)
O=S(=O)(Nc1nc2ccccc2s1)c1ccc(Br)s1	STAT3 act-1 142.3 | STAT3 act-2 133.6 | NFkB act 2 inactive | STAT1 act STAT3c inactive
Cc1[nH]c2ccccc2c1C1(O)C(=O)N(Cc2ccc3c(c2)OCO3)c2ccccc21 (stereo not given)	STAT3 act-1 137 | STAT3 act-2 134 | NFkB act 2 inactive | STAT1 act STAT3c inactive
O=C(Nc1ccccc1OC(=O)c1ccc(Cl)cc1)c1ccc(Cl)cc1	STAT3 act-1 136 | STAT3 act-2 141 | NFkB act 2 inactive | STAT1 act STAT3c inactive
Cc1cc(C(=O)N2CCc3c([nH]c4ccccc34)C2c2cccc(Cl)c2)nn1C (stereo not given)	STAT3 act-1 153 | STAT3 act-2 202 | NFkB act 2 inactive | STAT1 act STAT3c 122
COc1ccc(S(=O)(=O)Nc2nc3ccccc3s2)cc1OC	STAT3 act-1 154.4 | STAT3 act-2 141.9 | NFkB act 2 inactive | STAT1 act STAT3c inactive
COC(=O)c1sccc1NC(=O)c1ccc(Br)s1	STAT3 act-1 150 | STAT3 act-2 146 | NFkB act 2 inactive | STAT1 act STAT3c inactive
O=C(Nc1ccc(F)c(Cl)c1)c1cc(C2CCCN(C(=O)CCc3ccccc3)C2)on1 (stereo not given)	none (no result: PPC-1+TRAIL kill, STAT3 act-1, STAT1 blocker, STAT3 inh)
Nc1ccc2c(c1)[nH]c(=O)c1cc(N)ccc12	none (no result: PPC-1+TRAIL kill, STAT3 act-1, STAT1 blocker, STAT3 inh)
COC(=O)c1sccc1NC(=O)c1ccc(Cl)s1	STAT3 act-1 143 | STAT3 act-2 176 | NFkB act 2 121 | STAT1 act STAT3c inactive
COc1cc(NC(=O)c2cc(C3CC3)on2)c(OC)cc1Cl	STAT3 act-1 159 | STAT3 act-2 150 | NFkB act 2 inactive | STAT1 act STAT3c inactive
CCOc1ccc(NC(=O)C(Cc2ccccc2)N2C(=O)c3cccc4cccc(c34)C2=O)cc1 (stereo not given)	STAT3 act-1 138.0 | STAT3 act-2 inactive | NFkB act 2 inactive | STAT1 act STAT3c inactive
CC(C)NC(=O)c1cccc2c(-c3ccc(F)c(F)c3)coc12	none (no result: PPC-1+TRAIL kill, STAT3 act-1, STAT1 blocker, STAT3 inh)
COc1cc(NC(=O)c2cc(C(C)C)on2)c(OC)cc1Cl	STAT3 act-1 168 | STAT3 act-2 152 | NFkB act 2 inactive | STAT1 act STAT3c inactive
